Laboratory results reported in ChEMBL document CHEMBL3425419, “Developing new chemical tools for DNA methyltransferase 1 (DNMT 1): a small-molecule activity-based probe and novel tetrazole-containing inhibitors” (Bioorg Med Chem, 2015).
Calls of active or inactive are those of the source.

Experiments:
[1] = biological target: DNA (cytosine-5)-methyltransferase 1 (Homo sapiens) (UniProt P26358); assay: Inhibition of recombinant DNMT1 (unknown origin) after 90 mins by fluorescence assay
[2] = test system: MCF7; assay: Cytotoxicity against human MCF7 cells after 72 hrs by XTT assay; type: functional; conditions: for GI50: MCF7, 72 h
Outline: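 MCF-7 breast cancer cells exposed to a range of compound concentrations, and growth read by XTT anti-proliferation assay. GI50 is defined as the concentration giving 50% growth inhibition, taken from dose–response plots.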

[3] = test system: MCF7; assay: Induction of apoptosis in human MCF7 cells assessed as apoptotic cells at 10 uM after 6 hrs by FITC-Annexin V/propidium iodide staining-based FACS analysis relative to control; type: functional
Outline: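 Live MCF-7 cells treated with inhibitors at 10 µM, then stained with FITC Annexin V (apoptosis) and propidium iodide (cell death). Signals were quantified by flow cytometry against DMSO-treated cells.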

[4] = biological target: DNA (cytosine-5)-methyltransferase 1 (Homo sapiens) (UniProt P26358); assay: Binding affinity to DNMT1 in human MCF7 cells at 10 uM preincubated for 1 hr post RG108, 1149 and (S)-Methyl 2-(2,5-dioxo-2,5-dihydro-1H-pyrrol-1-yl)-3-(4-(5-phenyl-2H-tetrazol-2-yl)phenyl)propanoate treatment followed by CuAAC click chemistry application measured after 2 hrs by gel fluorescence scanning assay; type: cell-based
Outline: (§1)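 Freshly prepared MCF-7 lysate (100 µg) labelled with 10 µM alkyne probe for 1 h at room temperature, then CuAAC click for 2 h. TER-PEG-N3 was used for in-gel fluorescence scanning, and TER-Biotin-N3 for pull-down followed by western blot against DNMT1. DMSO-treated cells served as the negative control.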

[5] = biological target: DNA (cytosine-5)-methyltransferase 1 (Homo sapiens) (UniProt P26358); assay: Binding affinity to DNMT1 in human MCF7 cells at 10 uM preincubated for 1 hr post RG108, 1149 and (S)-Methyl 2-(2,5-dioxo-2,5-dihydro-1H-pyrrol-1-yl)-3-(4-(5-phenyl-2H-tetrazol-2-yl)phenyl)propanoate treatment followed by clicked with TER-Biotin-N3 for 2 hrs and pull down by Western blot analysis; type: cell-based; outline: as §1
[6] = Drug uptake in nucleus of human MCF7 cells at 5 uM preincubated for 30 hrs post RG108, 1149 and (S)-Methyl 2-(2,5-dioxo-2,5-dihydro-1H-pyrrol-1-yl)-3-(4-(5-phenyl-2H-tetrazol-2-yl)phenyl)propanoate treatment followed by clicked with TER-PEG-N3 measured after 2 hrs by Hoechst 33342 staining-based immunofluorescence assay; type: ADME, cell-based; conditions: mcf7, 2 h, in the assay text read “30 min” for “30 hrs”
Outline: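 MCF-7 cells incubated with 5 µM alkyne probe for 30 min in the incubator, fixed with 3.7% formaldehyde, permeabilised with 0.1% Triton X-100 and clicked with TER-PEG-N3. Anti-DNMT1 immunofluorescence and Hoechst nuclear staining followed. Localisation was read by fluorescence microscopy, with DMSO-only cells as control.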

[7] = biological target: DNA (cytosine-5)-methyltransferase 1 (Homo sapiens) (UniProt P26358); assay: Competitive inhibition of DNMT1 in (S)-Methyl 2-(2,5-dioxo-2,5-dihydro-1H-pyrrol-1-yl)-3-(5-(prop-2-yn-1-yloxy)-1H-indol-3-yl)propanoate labeled human MCF7 cells at 50 to 500 uM preincubated for 1 hr followed by cell labeling for 1 hr and clicked with TER-biotin-N3 for 2 hrs and pull down by Western blot analysis; type: cell-based
Outline: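 Mammalian cells pretreated with competitor at 50, 100 or 500 µM. Their lysates were then labelled with 10 µM alkyne probe for 1 h at room temperature and clicked for 2 h with TER-Biotin-N3. DNMT1 (~183 kDa) was detected by pull-down and western blot, with DMSO as the negative control.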

[8] = biological target: DNA (cytosine-5)-methyltransferase 1 (Homo sapiens) (UniProt P26358); assay: Competitive inhibition of DNMT1 in (S)-Methyl 2-(2,5-dioxo-2,5-dihydro-1H-pyrrol-1-yl)-3-(5-(prop-2-yn-1-yloxy)-1H-indol-3-yl)propanoate labeled human MCF7 cells at 100 uM preincubated for 1 hr followed by cell labeling for 30 mins and clicked with TER-PEG-N3 measured after 2 hrs by Hoechst 33342 staining-based immunofluorescence assay
Outline: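 Live MCF-7 cells pretreated with competitor at 100 µM for 1 h, then given 5 µM alkyne probe for 30 min in the incubator. Cells were fixed (3.7% formaldehyde), permeabilised (0.1% Triton X-100), clicked with TER-PEG-N3, immunostained with anti-DNMT1 and Hoechst-stained. Imaging was by fluorescence microscopy in four channels (bright-field, probe, IF, nuclear).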

[9] = test system: MCF7; assay: Induction of apoptosis in human MCF7 cells assessed as dead cells at 10 uM after 6 hrs by FITC-Annexin V/propidium iodide staining-based FACS analysis relative to control; type: functional
Outline: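 Live MCF-7 cells treated with compound at 10 µM, then stained with FITC-Annexin V (apoptotic cells) and propidium iodide (dead cells). Signals quantified by flow cytometry and read from histograms.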

Sequence of DNA (cytosine-5)-methyltransferase 1 (Homo sapiens) (P26358 whole entry): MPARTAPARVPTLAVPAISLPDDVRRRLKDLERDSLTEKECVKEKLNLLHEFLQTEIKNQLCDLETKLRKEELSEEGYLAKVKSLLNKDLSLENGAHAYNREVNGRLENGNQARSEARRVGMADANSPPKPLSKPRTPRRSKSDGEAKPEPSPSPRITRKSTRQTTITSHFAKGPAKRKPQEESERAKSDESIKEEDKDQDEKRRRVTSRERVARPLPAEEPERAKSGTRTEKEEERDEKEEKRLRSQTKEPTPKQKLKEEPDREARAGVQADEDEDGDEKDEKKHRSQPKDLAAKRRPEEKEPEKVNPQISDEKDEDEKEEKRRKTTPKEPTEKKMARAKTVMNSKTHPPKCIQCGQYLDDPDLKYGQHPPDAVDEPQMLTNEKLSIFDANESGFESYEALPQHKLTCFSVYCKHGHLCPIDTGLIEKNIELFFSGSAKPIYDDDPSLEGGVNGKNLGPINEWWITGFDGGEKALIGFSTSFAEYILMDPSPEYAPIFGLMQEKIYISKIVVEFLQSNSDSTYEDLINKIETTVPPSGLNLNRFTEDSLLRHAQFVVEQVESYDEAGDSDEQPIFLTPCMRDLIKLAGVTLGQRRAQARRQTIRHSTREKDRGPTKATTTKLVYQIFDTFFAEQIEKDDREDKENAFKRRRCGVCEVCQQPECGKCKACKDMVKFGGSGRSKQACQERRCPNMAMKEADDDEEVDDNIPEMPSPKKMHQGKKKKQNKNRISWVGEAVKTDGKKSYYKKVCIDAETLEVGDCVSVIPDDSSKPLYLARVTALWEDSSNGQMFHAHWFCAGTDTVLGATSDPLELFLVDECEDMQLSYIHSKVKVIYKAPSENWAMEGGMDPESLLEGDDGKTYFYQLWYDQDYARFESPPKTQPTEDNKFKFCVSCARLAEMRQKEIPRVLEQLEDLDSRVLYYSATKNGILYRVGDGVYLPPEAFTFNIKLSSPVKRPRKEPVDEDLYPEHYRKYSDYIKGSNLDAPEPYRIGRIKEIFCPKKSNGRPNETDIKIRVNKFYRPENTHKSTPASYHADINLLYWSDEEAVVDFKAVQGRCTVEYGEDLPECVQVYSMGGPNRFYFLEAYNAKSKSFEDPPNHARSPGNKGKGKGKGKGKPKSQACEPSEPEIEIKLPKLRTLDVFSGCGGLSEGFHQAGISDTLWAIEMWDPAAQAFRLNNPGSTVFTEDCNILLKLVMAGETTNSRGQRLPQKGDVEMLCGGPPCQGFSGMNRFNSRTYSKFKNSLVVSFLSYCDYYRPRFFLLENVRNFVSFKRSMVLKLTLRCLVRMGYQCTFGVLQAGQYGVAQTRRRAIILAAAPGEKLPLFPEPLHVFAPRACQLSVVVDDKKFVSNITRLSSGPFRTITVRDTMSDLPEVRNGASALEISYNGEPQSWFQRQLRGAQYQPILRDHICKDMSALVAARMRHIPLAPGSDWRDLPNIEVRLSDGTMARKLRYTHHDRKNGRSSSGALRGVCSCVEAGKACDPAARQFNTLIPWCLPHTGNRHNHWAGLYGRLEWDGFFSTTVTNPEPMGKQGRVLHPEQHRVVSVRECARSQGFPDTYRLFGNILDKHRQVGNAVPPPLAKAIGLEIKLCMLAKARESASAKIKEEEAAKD

inhibition [1]	Compound	growth inhibition (GI) [2]	GI50 [2] [nM]	Activity [3]	Activity [4]	Activity [5]	Drug uptake [6]	inhibition [7]	inhibition [8]	Activity [9]
Active	COC(=O)[C@H](Cc1ccc(-n2nnc(-c3cc(C)cc(C)c3)n2)cc1)N1C(=O)C=CC1=O	Dose-dependent effect	780							
Active	COC(=O)[C@H](Cc1ccc(-n2nnc(-c3cccc4ccccc34)n2)cc1)N1C(=O)C=CC1=O	Dose-dependent effect	480							
	C#CCOc1ccc2[nH]cc(C[C@@H](C(=O)OC)N3C(=O)C=CC3=O)c2c1	Dose-dependent effect	290	61%	inactive	Active	Active			
Active	COC(=O)[C@H](Cc1ccc(-n2nnc(-c3cc(F)cc(F)c3)n2)cc1)N1C(=O)C=CC1=O	Dose-dependent effect	1100							
Active	O=C(O)[C@H](Cc1c[nH]c2ccccc12)N1C(=O)C=CC1=O		7310					Active	Active	
Active	COC(=O)[C@H](Cc1ccc(-n2nnc(-c3ccc(C(C)C)cc3)n2)cc1)N1C(=O)C=CC1=O	Dose-dependent effect	380							
Active	COC(=O)[C@H](Cc1ccc(-n2nnc(-c3ccc(C(F)(F)F)cc3)n2)cc1)N1C(=O)C=CC1=O	Dose-dependent effect	1770							
Active	COC(=O)[C@H](Cc1ccc(-n2nnc(-c3ccc(F)cc3)n2)cc1)N1C(=O)C=CC1=O	Dose-dependent effect	1160							
Active	COC(=O)[C@H](Cc1ccc(-n2nnc(-c3ccc(N(C)C)cc3)n2)cc1)N1C(=O)C=CC1=O	Dose-dependent effect	1080							
Active	CCCCCCOc1ccc(-c2nnn(-c3ccc(C[C@@H](C(=O)OC)N4C(=O)C=CC4=O)cc3)n2)cc1	Dose-dependent effect	6150							
Active	COC(=O)[C@H](Cc1ccc(-n2nnc(-c3ccc(OC)cc3)n2)cc1)N1C(=O)C=CC1=O	Dose-dependent effect	870							
Active	COC(=O)[C@H](Cc1ccc(-n2nnc(-c3ccncc3)n2)cc1)N1C(=O)C=CC1=O	Dose-dependent effect	1860							
Active	COC(=O)[C@H](Cc1ccc(-n2nnc(-c3ccc(OC(F)F)cc3)n2)cc1)N1C(=O)C=CC1=O	Dose-dependent effect	730							

Compound	inhibition [1]	growth inhibition (GI) [2]	GI50 [2] [nM]	Activity [3]	Activity [4]	Activity [5]	Drug uptake [6]	inhibition [7]	inhibition [8]	Activity [9]
COC(=O)[C@H](Cc1ccc(-n2nnc(-c3ccccc3)n2)cc1)N1C(=O)C=CC1=O	Active	Dose-dependent effect	300	Active				Active	Active	Active
O=C(O)[C@H](Cc1c[nH]c2ccccc12)N1C(=O)c2ccccc2C1=O	Active		128000	Active				Active	Active	Active
